Test results from ChEMBL document CHEMBL1129442, “Synthesis and structure-activity relationship of pyrazolo[3,4-d]pyrimidines: potent and selective adenosine A1 receptor antagonists” (J Med Chem, 1996).
pKi: −log10 of the molar value.

Experiments:
[1] = target: Adenosine receptors; A1 & A2a (Rattus norvegicus) (UniProt P25099+P30543); test: Ratio of Binding Constants for adenosine A2A and A1 receptors; assay type: protein assay
Adenosine receptor A2a = Adenosine receptor A2a (Rattus norvegicus, UniProt P30543); test: Inhibition of [3H]CGS-21680 binding to Adenosine A2A receptor of rat striatal membranes; assay type: cell membranes, Membrane
Method in brief: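 Rat striatal membranes (150 µg, adenosine deaminase-pretreated) incubated 120 min at 25 °C with 5 nM [3H]CGS 21680 in 50 mM Tris-HCl, 10 mM MgCl2, pH 7.4. Test compound given at ≥12 concentrations, final Me2SO 1%, 2% or 5%. Nonspecific binding defined with 20 µM 2-chloroadenosine. Bound ligand filtered as for the A1 assay. Ki derived from IC50 via Cheng-Prusoff (Kd 14.9 nM). At least two experiments in duplicate, mean ± SEM.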

Adenosine receptor A1 = target: T1, Adenosine receptor A1 (Rattus norvegicus, UniProt P25099); test: Displacement of [3H]N6-PIA from Adenosine A1 receptor from rat whole brain
T1 sequence (P25099 whole entry): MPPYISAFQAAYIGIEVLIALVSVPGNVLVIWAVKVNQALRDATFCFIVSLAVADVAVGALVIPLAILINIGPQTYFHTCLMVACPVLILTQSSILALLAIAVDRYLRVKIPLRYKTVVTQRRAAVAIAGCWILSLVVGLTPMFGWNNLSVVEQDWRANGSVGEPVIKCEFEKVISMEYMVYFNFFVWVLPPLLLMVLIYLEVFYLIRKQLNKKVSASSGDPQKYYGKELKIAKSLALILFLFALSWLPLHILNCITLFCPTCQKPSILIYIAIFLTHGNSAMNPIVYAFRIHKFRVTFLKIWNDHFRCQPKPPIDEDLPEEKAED
Method in brief: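 Rat whole-brain membranes (100 µg, pretreated with 0.1 U/mg adenosine deaminase, 10 min, 37 °C) incubated 90 min at 25 °C with 1 nM (R)-[3H]-N6-PIA in 50 mM Tris-HCl pH 7.4. Test compound given at ≥12 concentrations, final Me2SO 1%, 2% or 5%. Nonspecific binding defined with 10 µM 2-chloroadenosine. Bound ligand collected by filtration on glass fiber filters. Ki derived from IC50 via Cheng-Prusoff (Kd 1 nM). At least two experiments in duplicate, mean ± SEM.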

[2] = target: Adenosine receptor A2a (Rattus norvegicus) (UniProt P30543); test: Percent inhibition of [3H]CGS-21680 binding to Adenosine A2A receptor rat striatal membranes; assay type: cell membranes; details: Membrane, concentration not given here
Sequence of Adenosine receptor A2a (Rattus norvegicus) (P30543 whole entry): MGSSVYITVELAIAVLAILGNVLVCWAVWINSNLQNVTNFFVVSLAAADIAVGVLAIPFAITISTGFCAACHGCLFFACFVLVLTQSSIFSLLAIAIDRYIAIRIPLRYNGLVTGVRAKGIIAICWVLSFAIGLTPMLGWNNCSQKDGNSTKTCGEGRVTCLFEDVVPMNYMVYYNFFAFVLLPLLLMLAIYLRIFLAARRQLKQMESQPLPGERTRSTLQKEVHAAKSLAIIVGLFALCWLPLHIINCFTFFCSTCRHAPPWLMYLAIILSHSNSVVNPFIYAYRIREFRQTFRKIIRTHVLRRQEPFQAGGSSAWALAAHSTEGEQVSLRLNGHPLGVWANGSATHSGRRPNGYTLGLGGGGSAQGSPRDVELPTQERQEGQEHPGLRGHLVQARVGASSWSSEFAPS

Sequence of Adenosine receptors; A1 & A2a (Rattus norvegicus) (P30543 whole entry, looked up, one chain of several): as the sequence (P30543 whole entry) above
Sequence of Adenosine receptor A2a (P30543 whole entry): as above

Row | Structure (SMILES) | Ratio [1] | pKi (Adenosine receptor A2a) | pKi (Adenosine receptor A1) | inhibition [2] [%]
1 | CCCC(Sc1nc2c(cnn2-c2ccccc2)c(=S)[nH]1)C(N)=O (centres undefined) | – | 5.35 | 7.25 | –
2 | CCC(Sc1nc(SC)c2cnn(-c3ccccc3)c2n1)C(N)=O (centres undefined) | 95 | 6.10 | 8.08 | –
3 | CC(C)C(Sc1nc(N)c2cnn(-c3ccccc3)c2n1)C(N)=O (centres undefined) | 54 | 6.83 | 8.56 | –
4 | CSc1nc(SC(C(N)=O)C(C)C)nc2c1cnn2-c1ccccc1 (centres undefined) | > 1300 | – | 7.80 | 37
5 | CC(C)C(Sc1nc2c(cnn2-c2ccccc2)c(=S)[nH]1)C(N)=O (centres undefined) | – | – | 6.59 | –
6 | CCC(Sc1nc2c(cnn2-c2ccccc2)c(=S)[nH]1)C(N)=O (centres undefined) | – | 5.06 | 6.81 | –
7 | CCC(Sc1nc(N)c2cnn(-c3ccccc3)c2n1)C(N)=O (centres undefined) | 29 | 7.35 | 8.81 | –
8 | CC(C)C(Sc1nc(S)c2cnn(-c3ccccc3)c2n1)C(N)=O (centres undefined) | > 78 | – | – | 44

Continued, values first:

Row | Ratio [1] | pKi (Adenosine receptor A2a) | pKi (Adenosine receptor A1) | inhibition [2] [%] | Structure (SMILES)
9 | 79 | – | – | – | CCCC(Sc1nc(S)c2cnn(-c3ccccc3)c2n1)C(N)=O (centres undefined)
10 | 94 | 7.05 | 9.03 | – | CCCCC(Sc1nc(N)c2cnn(-c3ccccc3)c2n1)C(N)=O (centres undefined)
11 | 580 | 5.36 | 8.12 | – | CCCC(Sc1nc(SC)c2cnn(-c3ccccc3)c2n1)C(N)=O (centres undefined)
12 | 33 | 7.45 | 8.97 | – | CCCC(Sc1nc(N)c2cnn(-c3ccccc3)c2n1)C(N)=O (centres undefined)
13 | 332 | 6.61 | 9.13 | – | CCCCC(Sc1nc(NC)c2cnn(-c3ccccc3)c2n1)C(N)=O (centres undefined)
14 | > 5900 | – | 8.17 | 12 | CCCCC(Sc1nc(SC)c2cnn(-c3ccccc3)c2n1)C(N)=O (centres undefined)
15 | > 270 | – | 7.43 | 52 | CCCCC(Sc1nc(S)c2cnn(-c3ccccc3)c2n1)C(N)=O (centres undefined)
16 | 56 | – | – | – | CCC(Sc1nc(S)c2cnn(-c3ccccc3)c2n1)C(N)=O (centres undefined)
